Assay results collected from several papers.
Lines come from different studies, so protocols differ.
Target: Serine/threonine-protein kinase TBK1 (TBK1, Homo sapiens, UniProt Q9UHD2)
Sequence (Q9UHD2 1-729, as in one of the studies): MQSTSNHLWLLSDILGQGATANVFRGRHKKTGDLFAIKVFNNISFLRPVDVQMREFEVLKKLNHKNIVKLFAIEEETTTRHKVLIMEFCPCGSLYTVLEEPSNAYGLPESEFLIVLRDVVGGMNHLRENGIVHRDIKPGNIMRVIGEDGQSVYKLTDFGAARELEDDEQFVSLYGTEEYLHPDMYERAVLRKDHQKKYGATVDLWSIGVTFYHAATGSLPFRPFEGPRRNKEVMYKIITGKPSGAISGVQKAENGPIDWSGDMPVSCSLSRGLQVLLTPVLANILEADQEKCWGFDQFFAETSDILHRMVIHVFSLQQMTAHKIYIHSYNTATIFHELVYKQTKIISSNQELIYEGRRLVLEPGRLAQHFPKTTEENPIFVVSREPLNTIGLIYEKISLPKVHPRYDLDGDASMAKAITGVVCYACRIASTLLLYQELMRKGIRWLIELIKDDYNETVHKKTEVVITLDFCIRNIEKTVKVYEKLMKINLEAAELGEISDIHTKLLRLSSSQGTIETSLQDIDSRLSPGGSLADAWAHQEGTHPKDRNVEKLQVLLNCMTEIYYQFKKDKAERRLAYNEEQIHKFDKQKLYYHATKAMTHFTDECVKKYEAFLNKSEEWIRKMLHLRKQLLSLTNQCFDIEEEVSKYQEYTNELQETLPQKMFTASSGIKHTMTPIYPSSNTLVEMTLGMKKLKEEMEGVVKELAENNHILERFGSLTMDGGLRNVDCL

With Cc1cnc(Nc2ccc(C(=O)N3CCC(N4CCCC4)CC3)cc2)nc1-c1cc2ccccc2s1 the remaining binding was 4.5% (binding; competition with immobilised ligand; 1 µM).
Nc1ncc2c(n1)-c1c([nH]c3ccc(C#CC4CC4)cc13)CCCC2 gave a remaining binding of 88% (binding; competition with immobilised ligand; 1 µM).
The remaining binding of COc1cnc(Nc2cccc(S(N)(=O)=O)c2)nc1N1CCN(c2ccccc2)C(=O)C1 is reported as 61% (binding; competition with immobilised ligand; 1 µM).
With C[C@H]1CCN(c2nccc(-c3cnn4ncccc34)n2)C1 the remaining binding was 80% (binding; 1 µM).
c1cncc(-c2cccc(Nc3nccc(NC4CCCCC4)n3)c2)c1 has a remaining binding of 62% (binding; competition with immobilised ligand; 10 µM).
Cc1cnn2ncc(-c3ccnc(N(C)C)n3)c2c1 gave a remaining binding of 82% (binding; 1 µM).
With COc1cccc(CNC(=O)c2nc3scc(COCc4ccc(C(=O)O)cc4)c3c(=O)[nH]2)c1 the remaining binding was 94% (cell-free assay; competition with immobilised ligand; 1 µM).
CN(C)c1ncc(F)c(-c2cnn3ncccc23)n1 gave a remaining binding of 86% (binding; 1 µM).
With O=C(Nc1ccc(Oc2ccc(F)cc2)cc1)N1CCc2ncccc2[C@H]1c1ccc(F)cc1 the remaining binding was 81% (cell-free assay; competition with immobilised ligand; 1 µM).
O=C(Nc1c[nH]nc1C(=O)NC1CCNCC1)c1cc(F)cc(F)c1 gave a remaining binding of 100% (binding; competition with immobilised ligand; 1 µM).
For CC1=C(C#N)C(c2ccc3c(c2)c(NC(=O)c2ccccc2C)nn3C)C(C#N)=C(C)N1, the remaining binding was 69% (cell-free assay; competition with immobilised ligand; 1 µM).
For F[C@@H]1CCN(c2nccc(-c3cnn4ncccc34)n2)C1, the remaining binding was 84% (binding; 1 µM).
CNC(=O)[C@@H]1CC[C@@H](n2c(-c3ccc4cnccc4c3)nc3ccc(C(=O)NCc4cccc(C(N)=O)c4)cc32)C1 gave a remaining binding of 95% (binding; competition with immobilised ligand; 1 µM).
COc1ccnn2ncc(-c3ccnc(N(C)C)n3)c12 gave a remaining binding of 68% (binding; 1 µM).
CS(=O)(=O)N1CCCC(NC(=O)[C@H](CCC2CCCCC2)NC(=O)c2ccc(CNC(=O)c3cnc4ccccn34)cc2)C1 (stereo partly drawn) has a remaining binding of 75% (cell-free assay; competition with immobilised ligand; 0.1 µM).
For O=C(NCCCN1CCOCC1)c1ccc(Nc2ncc(Cl)c(-c3ccc(Cl)s3)n2)cc1, the remaining binding was 23% (binding; competition with immobilised ligand; 1 µM).
O=C(NC[C@@H]1[C@H]2CN(C(=O)OCc3cc(C(F)(F)F)cc(C(F)(F)F)c3)C[C@@H]12)c1ccc2[nH]nnc2c1 gave a remaining binding of 100% (cell-free assay; competition with immobilised ligand; 1 µM).
N[C@@H]1CCN(c2nccc(-c3cnn4ncccc34)n2)C1 has a remaining binding of 97% (binding; 1 µM).
With CC(C)(O)c1cncc(-c2nc3ccc(F)cc3n2C2CC2)c1 the remaining binding was 72% (cell-free assay; competition with immobilised ligand; 1 µM).
O=C(c1ccc(Nc2ncc(Cl)c(-c3ccc(Cl)s3)n2)cc1)N1CCC(N2CCCC2)CC1 has a remaining binding of 0% (binding; competition with immobilised ligand; 1 µM).
The remaining binding of COc1ncc2cc3ccccc3nc2c1C#N is reported as 98% (cell-free assay; competition with immobilised ligand; 5 µM).
